For test [1], the system named is Rattus norvegicus. The test can be described thus: Change in blood-pressure was determined after 1 hr administration of(10 mg/kg/po) in conscious, spontaneously hypertensive rats(SHR). The class given is functional. Summed up: (§1)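 Conscious spontaneously hypertensive rats (n = 4 per group) were dosed orally at 10 mg/kg as HCl salts, with placebo as a control group. Blood pressure was measured directly, and heart rate was also recorded. Changes from pre-dose values were read at 1, 2, 3 and 4 h and reported as means ± SEM. Analysis used ANOVA with Duncan's multiple range statistic.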

Test [2] concerns Rattus norvegicus. The test can be described thus: Change in blood-pressure was determined after 3h administration of(10 mg/kg/po) in conscious, spontaneously hypertensive rats(SHR). The format is functional. Summed up:
as §1

The species entered for test [3] is Rattus norvegicus. The test can be described thus: Potency (vasodilation) relative to labetolol. The class given is functional.
Test [4] has as its target T1, Adrenergic receptor alpha (Rattus norvegicus) (UniProt P15823+P23944+P43140+P22086+P19328+P22909).
The test system of test [5] is Rattus norvegicus. Nature of the test: Change in Heart rate(beats/min) was determined after 1 hr of (10 mg/kg p.o.) administration in conscious, spontaneously hypertensive rats. The format is functional. Summed up:
as §1

Test [6] deals with Beta-1 adrenergic receptor (Rattus norvegicus) (UniProt P18090). Nature of the test: Antagonistic activity was determined for 50% inhibition of tachycardia response in anesthetized, normotensive rat at a dose range of 0.03-0.3 mg/kg(iv). The class given is functional, organism-based. Summed up: (§2)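 Anesthetized normotensive rats received the test agent iv as HCl salts in three cumulative doses. The tachycardic response to (±)-isoproterenol (0.1 mg/kg iv) was measured. ID50 is the iv dose giving 50% inhibition of that response, reported as mean ± SEM. Analysis used analysis of variance with Duncan's multiple range statistic.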

Test [7] deals with Rattus norvegicus. The test can be described thus: Change in Heart rate(beats/min) was determined after 2 hr of (10 mg/kg p.o.) administration in conscious, spontaneously hypertensive rats. The format is functional. Summed up: as §1
Test [8] has as its system Rattus norvegicus. The test can be described thus: Change in Heart rate(beats/min) was determined after 4 hr of (10 mg/kg p.o.) administration in conscious, spontaneously hypertensive rats. The format is functional. In outline: as §1
The subject of test [9] is Rattus norvegicus. Nature of the test: Change in blood-pressure was determined after 4 hr administration of(10 mg/kg/po) in conscious, spontaneously hypertensive rats(SHR). The format is functional. In outline:
as §1

Test [10] relates to Rattus norvegicus. The test can be described thus: Change in Heart rate(beats/min) was determined after 3h of (10 mg/kg p.o.) administration in conscious, spontaneously hypertensive rats. The class given is functional. In outline: as §1
Test [11] deals with Rattus norvegicus. Nature of the test: Antihypertensive activity was determined before dosing in conscious, spontaneously hypertensive rats(SHR). The format is functional. Summed up:
(§3)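 Blood pressure (mmHg) and heart rate (beats/min) were measured directly in conscious spontaneously hypertensive rats before oral dosing. Groups had n = 4, and values are means ± SEM.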

Test [12] relates to Rattus norvegicus. The test can be described thus: Decrease in blood pressure(mm/Hg) was determined after administration of (10 mg/kg/po); 30-32/>4. The class given is functional.
The target in test [13] is Beta-1 adrenergic receptor (Rattus norvegicus) (UniProt P18090). The test can be described thus: Potency to block Beta-1 adrenergic receptor relative to labetolol. Summed up:
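Rats, iv dosing as HCl salts in three cumulative doses. Antagonism of the tachycardic response to (±)-isoproterenol (0.1 mg/kg iv) was measured. ID50 is the dose giving 50% inhibition of that response (mean ± SEM), with 3-8 animals per compound. Statistics used analysis of variance with Duncan's multiple range test.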

Test [14] can be described thus: Ratio of Relative potency of beta1/alpha bock values. The class given is functional.
For test [15], the system named is Rattus norvegicus. The test can be described thus: Change in blood-pressure was determined after 2 hr administration of(10 mg/kg/po) in conscious, spontaneously hypertensive rats(SHR). The format is functional. Summed up: as §1
Test [16] concerns Rattus norvegicus. Nature of the test: Antihypertensive activity was determined by Heart rate(beats/min) measurement before dosing in conscious, spontaneously hypertensive rats. The format is functional. In outline:
as §3

For test [17], the target named is T1, Adrenergic receptor alpha (Rattus norvegicus). The source holds these as a separate data set.
The subject of test [18] is Rattus norvegicus. The test can be described thus: Change in blood-pressure was determined after 3h administration of (10 mg/kg/po) in conscious, spontaneously hypertensive rats(SHR). The class given is functional. Summed up: as §1
Test [19] in a line: Ratio of Relative potency of beta1/alpha bock values; 26-39.
Test [20] relates to Rattus norvegicus. Nature of the test: Change in blood-pressure was determined after 2 hr administration of (10 mg/kg/po) in conscious, spontaneously hypertensive rats(SHR). The class given is functional. In outline: as §1
Test [21] deals with Rattus norvegicus. Nature of the test: Change in blood-pressure was determined after 4 hr administration of (10 mg/kg/po) in conscious, spontaneously hypertensive rats(SHR). The class given is functional. Summed up: as §1
The target of test [22] is Beta-1 adrenergic receptor (Rattus norvegicus) (UniProt P18090). Nature of the test: Antagonistic activity was determined for 50% inhibition of tachycardia response in anesthetized, normotensive rat at a dose range of 0.1-1(iv). The class given is functional, organism-based. In outline:
as §2

The subject of test [23] is Rattus norvegicus. Nature of the test: Change in blood-pressure was determined after 1 hr administration of (10 mg/kg/po) in conscious, spontaneously hypertensive rats(SHR). The class given is functional. Summed up: as §1
The subject of test [24] is Rattus norvegicus. Nature of the test: Antihypertensive activity was determined before dosing in conscious, spontaneously hypertensive rats(SHR); 12/~1. The format is functional.
The target in test [25] is Beta-1 adrenergic receptor (Rattus norvegicus) (UniProt P18090). Nature of the test: Antagonistic activity was determined for 50% inhibition of tachycardia response in anesthetized, normotensive rat at a dose range of 0.3-3 mg/kg(iv). The class given is functional, organism-based. Summed up:
as §2

Test [26] has as its system Adrenergic receptor alpha (Rattus norvegicus). Nature of the test: Relative alpha-adrenergic blocking potency was determined after administration of intravenously.
In test [27] the target is Beta-1 adrenergic receptor (Rattus norvegicus) (UniProt P18090). Nature of the test: Antagonistic activity was determined for 50% inhibition of tachycardia response in anesthetized, normotensive rat at a dose range of 0.3-3 mg/kg(iv); Inactive. The format is functional, organism-based. In outline: as §2
Test [28] concerns Rattus norvegicus. The test can be described thus: Decrease in blood pressure(mm/Hg) was determined after administration of (10 mg/kg/po). The class given is functional. Summed up: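 Conscious spontaneously hypertensive rats, n = 4 per group, placebo control. Single oral dose of 10 mg/kg as HCl salt. Blood pressure and heart rate were measured directly before dosing and at 1, 2, 3 and 4 h after. Change from predose is given as mean ± SEM. Statistics used analysis of variance with Duncan's multiple range test.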

The target in test [29] is T1, Adrenergic receptor alpha (Rattus norvegicus). This is another data set of the same source.

Active and inactive are the calls of the source. No cut-off for these calls is given here.

Sequence of Beta-1 adrenergic receptor (Rattus norvegicus) (P18090 whole entry, looked up): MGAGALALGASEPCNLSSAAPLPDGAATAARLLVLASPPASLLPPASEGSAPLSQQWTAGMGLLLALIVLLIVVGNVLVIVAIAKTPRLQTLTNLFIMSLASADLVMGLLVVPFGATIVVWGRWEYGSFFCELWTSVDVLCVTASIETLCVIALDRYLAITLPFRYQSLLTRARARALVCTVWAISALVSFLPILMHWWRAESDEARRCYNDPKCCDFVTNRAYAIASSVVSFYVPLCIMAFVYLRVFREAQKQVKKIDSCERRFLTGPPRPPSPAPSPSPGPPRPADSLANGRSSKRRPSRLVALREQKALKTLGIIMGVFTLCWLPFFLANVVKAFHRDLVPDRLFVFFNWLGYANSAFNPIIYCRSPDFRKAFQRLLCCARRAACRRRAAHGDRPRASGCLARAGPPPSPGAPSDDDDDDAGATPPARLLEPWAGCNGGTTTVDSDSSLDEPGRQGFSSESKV

With `C[C@H](CCc1ccccc1)NC[C@H](O)c1ccc(O)c(C(N)=O)c1.Cl` [DILEVALOL HYDROCHLORIDE], the “Change in BP” value in the test on Rattus norvegicus [1] is listed as -26 mmHg; in the test with Rattus norvegicus [2], -29 mmHg; in the test with Rattus norvegicus [9] it was -27 mmHg; in the test on Rattus norvegicus [15], -26 mmHg. For the same molecule, the Relative potency in the test filed under Rattus norvegicus [3] came to 7; in test [13] it was 3.5. Moreover, the ID50 in test [4] was 35 mg/kg; in test [6] it was 0.07 mg/kg. The Heart rate in the test with Rattus norvegicus [5] is -47 beats min-1; in the test on Rattus norvegicus [7], -41 beats min-1; with Rattus norvegicus [8] it was -45 beats min-1; in the test on Rattus norvegicus [10], -55 beats min-1; in the test on Rattus norvegicus [16], 378 beats min-1. In the test on Rattus norvegicus [11], this molecule returned a BP of 160 mmHg. The “Decrease in blood pressure” value in the test with Rattus norvegicus [12] is over 30. The Ratio in test [14] is over 500.

In the case of `CC(CCc1ccccc1)NCC(O)c1ccc(O)c(C(N)=O)c1` (centres undefined) [LABETALOL], the Relative potency (in the test filed under Rattus norvegicus [3]; in test [13]) was 1 in each case. The ID50 in test [17] came out at 7.1 mg/kg; in test [22], 0.25 mg/kg. Also, the “Change in BP” value with Rattus norvegicus [18] was -20 mmHg; in the test on Rattus norvegicus [20] it was -22 mmHg; with Rattus norvegicus [21], -20 mmHg; in the test with Rattus norvegicus [23] it was -29 mmHg. In addition, the Ratio in test [19] came out at 26. In addition, the Heart rate with Rattus norvegicus [5] is recorded as -13 beats min-1; in the test on Rattus norvegicus [7] it was -18 beats min-1; in the test with Rattus norvegicus [8], -23 beats min-1; with Rattus norvegicus [10] it was -27 beats min-1; with Rattus norvegicus [16], 362 beats min-1. In addition, the BP in the test with Rattus norvegicus [11] came to 160 mmHg. Besides, the “Decrease in blood pressure” value with Rattus norvegicus [12] is reported as over 30.

`C[C@H](CCc1ccccc1)NC[C@@H](O)c1ccc(O)c(C(N)=O)c1.Cl`: in the test on Rattus norvegicus [24], the Decreace in BP was 12 mmHg. Moreover, the figures for the ID50 in [17] and in test [25] were 1.3 mg/kg and 5 mg/kg, respectively. In addition, the “Change in BP” value is -4 mmHg with Rattus norvegicus [18], -5 mmHg in the test on Rattus norvegicus [20], -3 mmHg in the test on Rattus norvegicus [21] and -12 mmHg with Rattus norvegicus [23]. Moreover, the Heart rate is -9 beats min-1 in the test on Rattus norvegicus [5]; -16 beats min-1 in the test on Rattus norvegicus [7]; -39 beats min-1 in the test on Rattus norvegicus [8]; -34 beats min-1 in the test with Rattus norvegicus [10]; 359 beats min-1 in the test on Rattus norvegicus [16]. The molecule also gave a Relative potency in [26] of 5.1. The same molecule returned a BP with Rattus norvegicus [11] of 158 mmHg.

Turning to `C[C@@H](CCc1ccccc1)NC[C@@H](O)c1ccc(O)c(C(N)=O)c1.Cl`, the ID50 in [17] came to 4.8 mg/kg. For the same molecule, the “Change in BP” value with Rattus norvegicus [18] is given as 11 mmHg; in the test with Rattus norvegicus [20], 10 mmHg; in the test with Rattus norvegicus [21], 8 mmHg; with Rattus norvegicus [23], 4 mmHg. In addition, the Heart rate in the test with Rattus norvegicus [5] is 8 beats min-1; with Rattus norvegicus [7] it was 1 beats min-1; with Rattus norvegicus [8], -7 beats min-1; in the test on Rattus norvegicus [10] it was -4 beats min-1; with Rattus norvegicus [16], 356 beats min-1. For the same molecule, the ID50 entry in test [27] is “inactive”. The BP in the test on Rattus norvegicus [11] was 159 mmHg. This molecule returned a Relative potency in test [13] of 0. The “Decrease in blood pressure” value in the test with Rattus norvegicus [28] was determined as 0.

In the case of `C[C@@H](CCc1ccccc1)NC[C@H](O)c1ccc(O)c(C(N)=O)c1.Cl`, the ID50 entry in test [29] is “inactive”. Further, the “Change in BP” value in the test with Rattus norvegicus [18] is 6 mmHg; in the test with Rattus norvegicus [20], -2 mmHg; with Rattus norvegicus [21], 8 mmHg; in the test with Rattus norvegicus [23] it was -5 mmHg. Moreover, the Heart rate in the test with Rattus norvegicus [5] is listed as 7 beats min-1; in the test with Rattus norvegicus [7] it was 5 beats min-1; in the test on Rattus norvegicus [8], 6 beats min-1; in the test with Rattus norvegicus [10], -8 beats min-1; in the test on Rattus norvegicus [16], 362 beats min-1. In test [25], this molecule gave an ID50 of 4.1 mg/kg. In the test with Rattus norvegicus [11], this molecule gave a BP of 164 mmHg. In addition, the Relative potency in test [13] was under 0.06. In addition, the “Decrease in blood pressure” value with Rattus norvegicus [28] was found to be 0.

Values taken from ChEMBL document CHEMBL1121973, “Synthesis and comparison of some cardiovascular properties of the stereoisomers of labetalol” (1982).
